# Measurements from different studies.
# Each line is one published result; the experiments were not run side by side. pIC50: −log10 of the molar value.
# Observed: cell growth or viability
SMILES,cell line,technique,time,measurement,result
Cc1ncsc1-c1ccc([C@H](C)NC(=O)[C@@H]2C[C@@H](O)CN2C(=O)[C@@H](NC(=O)CN2CCN(c3cc(-c4ccccc4O)nnc3N)CC2)C(C)(C)C)cc1,VCaP,ATP luminescence,7 days,pIC50,8.04
CC(=O)c1ccc2cc(S(=O)(=O)Nc3ccccc3)ccc2c1,MDCK,neutral red,48 h,pIC50,4.04
Cc1ccc(S(=O)(=O)n2cc(/C=N/NC(=O)c3cc4ccccc4cc3O)c3ccccc32)cc1,MCF-10A,MTT,48 h,pIC50,< 4.30
COC[C@H](NC(=O)c1ccn(S(C)(=O)=O)c1)C(=O)Nc1nc(-c2cccc(N3C[C@@H](C)O[C@@H](C)C3)n2)cs1,VCaP,ATP luminescence,7 days,pIC50,7.58
CNC(=O)c1cc(Oc2ccc(NC(=O)Nc3ccc(Cl)c(C(F)(F)F)c3)cc2)ccn1,BALB/3T3 clone A31,SRB,72 h,IC50,0.42 µg/mL
CC(=O)c1ccc2cc(S(=O)(=O)Nc3ccccc3C)ccc2c1,MDCK,neutral red,48 h,pIC50,4.66
CCOC(=O)c1c(C)nc2ccc(-c3ccc(F)cc3F)cc2c1O,MCF-10A,MTT,48 h,pIC50,≤ 4.00
CC(C)(C)[C@H](NC(=O)/C=C/c1ccc(OP(=O)(O)O)cc1)C(=O)N1CCC[C@H]1C(=O)N(c1ccccc1)c1ccc(I)cc1,JHH7,CCK-8,,pIC50,5.51
Nc1ccn([C@@H]2O[C@H](CO)[C@@H](O)C2(F)F)c(=O)n1,4T1,MTT,24 h,IC50,5.78 µg/mL
N#Cc1ccc(-c2cc(CNc3cccc4cccnc34)on2)cc1,K562,MTS,72 h,pIC50,4.95
O=C1C(=O)N(CCn2ncc3c(=O)[nH]cnc32)c2ccc(F)cc21,BALB/3T3 clone A31,SRB,72 h,IC50,19.6 µg/mL
COc1cccc2c1C(=O)c1c(O)c3c(c(O)c1C2=O)C[C@@](O)(C(=O)CO)C[C@@H]3O[C@H]1C[C@H](N)[C@H](O)[C@H](C)O1,NCI-H446,SRB,,pIC50,6.10
Cc1ccc(S(=O)(=O)n2cc(/C=N/NC(=O)c3ccc(C(F)(F)F)cc3)c3ccccc32)cc1,MCF-10A,MTT,48 h,pIC50,< 4.30
CC(C)[C@@H]1NC(=O)[C@H](Cc2c[nH]cn2)NC1=O,NCI-H446,SRB,,pIC50,< 4.82
N#Cc1ccc(-c2cc(COc3cc(C(F)(F)F)nc4ccccc34)on2)cc1,K562,MTS,72 h,pIC50,4.08
Cc1ccc(S(=O)(=O)n2cc(/C=N/NC(=O)Cc3ccccc3C(F)(F)F)c3ccccc32)cc1,MCF-10A,MTT,48 h,pIC50,< 4.30
COc1cc(C2C3=C(COC3=O)N(CCO)c3cc4c(cc32)CCC4)cc(OC)c1OC (stereo not drawn),4T1,ATP luminescence,48 h,pIC50,6.07
CCCCC(=O)Nc1ccc(-c2ccc3ncn(CCC)c(=O)c3c2)cn1,human PBMC,CCK-8,72 h,pIC50,< 5.00
COc1cc([C@@H]2c3cc4c(cc3[C@@H](O[C@@H]3O[C@@H]5CO[C@@H](C)O[C@H]5[C@H](O)[C@H]3O)[C@H]3COC(=O)[C@H]23)OCO4)cc(OC)c1O,K562,MTS,72 h,pIC50,7.52
CC(=O)c1ccc2cc(S(=O)(=O)Nc3ccccc3Cl)ccc2c1,MDCK,neutral red,48 h,pIC50,4.90
NC(=O)c1cnc(NCCc2ccc(O)c(Cl)c2)nc1NCc1ccccc1,JHH7,CCK-8,48 h,pIC50,5.89
COc1ccc2c(c1)/C(=N/NC(N)=S)C(=O)N2CCn1ncc2c(=O)[nH]cnc21,BALB/3T3 clone A31,SRB,72 h,IC50,77.5 µg/mL
Cc1ccc(S(=O)(=O)n2cc(/C=N/NC(=O)c3ccccc3)c3ccccc32)cc1,MCF-10A,MTT,48 h,pIC50,< 4.30
CN1CCC(NC2CCc3[nH]c4c(C(N)=O)ccc(-c5ccccc5Cl)c4c3C2)CC1 (stereo not drawn),NCI-H446,,96 h,pIC50,8.10
COc1ccc2c(c1)C(=O)C(=O)N2CCn1ncc2c(=O)[nH]cnc21,BALB/3T3 clone A31,SRB,72 h,IC50,21.7 µg/mL
FC(F)(F)c1ccc(-c2cc(COc3cc(C(F)(F)F)nc4ccccc34)on2)cc1,K562,MTS,72 h,pIC50,< 4.00
Cc1ccc(S(=O)(=O)n2cc(/C=N/NC(=O)Cc3ccc(F)cc3F)c3ccccc32)cc1,MCF-10A,MTT,48 h,pIC50,< 4.30
CC(=O)c1ccc2cc(S(=O)(=O)Nc3ccc(F)cc3)ccc2c1,MDCK,neutral red,48 h,pIC50,4.03
Nc1ncnc2c1ncn2CCN1C(=O)C(=O)c2cc(Cl)ccc21,BALB/3T3 clone A31,SRB,72 h,IC50,24.4 µg/mL
Cc1ccc(S(=O)(=O)n2cc(/C=N/NC(=O)c3ccc(Br)cc3)c3ccccc32)cc1,MCF-10A,MTT,48 h,pIC50,< 4.30
